Laboratory results published in ChEMBL document CHEMBL3132834, “Synthesis and biological activity of NOSH-naproxen (AVT-219) and NOSH-sulindac (AVT-18A) as potent anti-inflammatory agents with chemotherapeutic potential” (Medchemcomm, 2013).

Tests used:
Jurkat [1] = assay: Cytotoxicity against human Jurkat cells assessed as growth inhibition after 24 hrs by MTT assay; format: functional, cell-based
How it was run: (§1)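 30,000 cells/well added to serially diluted compounds in V-bottom plates, 24 h at 37°C in 5% CO₂. MTT (1.1 mg/mL) added for 4 h more, formazan dissolved in DMSO, A570 read. IC₅₀ from 5–7 experiments in triplicate; ratio is parent IC₅₀ over hybrid IC₅₀.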

HT-29 [2] = assay: Cytotoxicity against human HT-29 cells assessed as growth inhibition after 24 hrs by MTT assay; format: functional, cell-based; details: for IC50: HT-29, 24 h
How it was run: (§2)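 Cells grown in 10% FCS medium: HT-29 in McCoy 5A; MCF-7 and BxPC-3 in DMEM. 50,000 cells/well exposed to a range of concentrations for 24 h. MTT added for 2 h at 37°C, formazan dissolved in 10% SDS/0.01 M HCl, A570 read. IC₅₀ from cell numbers; mean ± S.E.M. of 5–7 experiments in triplicate. Ratios are parent IC₅₀ over hybrid IC₅₀.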

MCF7 = assay: Cytotoxicity against human MCF7 cells assessed as growth inhibition after 24 hrs by MTT assay; format: functional, cell-based; details: for IC50: MCF7, 24 h; how it was run: as §2
[3] = (§3) Cytotoxicity against human BxPC3 cells assessed as growth inhibition after 24 hrs by MTT assay; format: functional, cell-based; details: BXPC-3, 24 h; how it was run: as §2
Serum [4] = assay: Prodrug conversion in carrageenan-induced Wistar rat model assessed as sulfide species in serum at 200 mg/kg through gavage administered 1 hr prior to carrageenan-challenge; format: ADME, organism-based; design: dose 200 mg/kg; details: in vivo, po
How it was run: (§4)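 Blood taken at the end of the carrageenan edema study from gavage-dosed rats (3 per group). Sulfide measured by the methylene blue method: plasma mixed with zinc acetate, trichloroacetic acid, N,N-dimethyl-p-phenylenediamine and FeCl₃ in 7.2M HCl, A670 read after 15 min. Run in duplicate against a NaHS calibration curve (1-250 μM). The read-out is total H₂S + HS⁻ + S²⁻.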

Rattus norvegicus [5] = assay: Antiinflammatory activity in Wistar rat assessed as inhibition of carrageenan-induced paw volume at 200 mg/kg through gavage administered 1 hr prior to carrageenan-challenge measured after 4 hrs (reference value: 1.1 +/- 0.1 mL); format: functional
Rattus norvegicus [6] = assay: Antiinflammatory activity in carrageenan-induced Wistar rat model assessed as inhibition of PGE2 level at 200 mg/kg through gavage administered 1 hr prior to carrageenan-challenge measured after 4 hrs (reference value: 95 +/- 7 pg/mL); format: functional
[7] = Selectivity ratio of IC50 for human MCF7 cells to IC50 for human IMR90 cells; format: ADME, cell-based, IMR-90; details: MCF7 cells versus IMR90 cells, read-out: Ratio IC50
HT-29 [8] = assay: Cell cycle arrest in human HT-29 cells assessed as accumulation at G0/G1 phase at IC50 concentration after 24 hrs by propidium iodide staining-based flow cytometric analysis (reference value: 40.9 +/- 3.1%); format: functional
HT-29 [9] = assay: Induction of human HT-29 cells assessed as assessed as early apoptotic cells at IC50 concentration after 3 hrs by propidium iodide staining-based flow cytometric analysis; format: functional
HT-29 [10] = assay: Induction of human HT-29 cells assessed as assessed as early apoptotic cells at IC50 concentration after 24 hrs by propidium iodide staining-based flow cytometric analysis; format: functional
HT-29 [11] = assay: Induction of human HT-29 cells assessed as assessed as early apoptotic cells at IC50 concentration after 6 hrs by propidium iodide staining-based flow cytometric analysis; format: functional
HT-29 [12] = assay: Cell cycle arrest in human HT-29 cells assessed as accumulation at S phase at IC50 concentration after 24 hrs by propidium iodide staining-based flow cytometric analysis (reference value: 31.7 +/- 3.7%); format: functional
Jurkat [13] = assay: Ratio of sulindac IC50 to compound IC50 for human Jurkat cells after 24 hrs by MTT assay; format: functional
How it was run: as §1, with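 “Jurkat T cells grown in suspension in RPMI 1640 with 10% FCS. 30,000” for “30,000”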

[14] = Selectivity ratio of IC50 for human Jurkat cells to IC50 for human IMR90 cells; format: ADME, cell-based; details: Jurkat cells versus IMR90 cells, read-out: Ratio IC50
[15] = Cytotoxicity against human IMR90 cells assessed as growth inhibition after 24 hrs by MTT assay; format: cell-based; details: IMR-90, 24 h
How it was run: (§5)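 Normal human cells: IMR-90 lung fibroblasts in EMEM with 10% heat-inactivated FCS and 2 mmol/L L-glutamine; primary pancreatic epithelial ACBRI 515 in serum-free medium with attachment factor; HMEpC in mammary epithelial growth medium. Exposed to a range of concentrations for 24 h; IC₅₀ from cell numbers. Mean ± SEM of 3 experiments in duplicate.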

Rattus norvegicus [16] = assay: Antiinflammatory activity in carrageenan-induced Wistar rat model assessed as inhibition of PGE2 level at 467 mg/kg through gavage administered 1 hr prior to carrageenan-challenge measured after 4 hrs (reference value: 95 +/- 7 pg/mL); format: functional
[17] = Selectivity ratio of IC50 for human BxPC3 cells to IC50 for human ACBRI 515 cells; format: ADME, cell-based, BXPC-3; details: BxPC3 cells versus ACBRI 515 cells, read-out: Ratio IC50
HT-29 [18] = assay: Induction of human HT-29 cells assessed as assessed as early apoptotic cells at IC50 concentration after 12 hrs by propidium iodide staining-based flow cytometric analysis; format: functional
Serum [19] = assay: Prodrug conversion in carrageenan-induced Wistar rat model assessed as sulfide species in serum at 467 mg/kg through gavage administered 1 hr prior to carrageenan-challenge; format: ADME, organism-based; design: dose 467 mg/kg; details: in vivo, po; how it was run: as §4
Rattus norvegicus [20] = assay: Antiinflammatory activity in Wistar rat assessed as inhibition of carrageenan-induced paw volume at 467 mg/kg through gavage administered 1 hr prior to carrageenan-challenge measured after 4 hrs (reference value: 1.1 +/- 0.1 mL; format: functional
[21] = Selectivity ratio of IC50 for human HT-29 cells to IC50 for human IMR90 cells; format: ADME, cell-based; details: HT-29 cells versus IMR90 cells, read-out: Ratio IC50
BXPC-3 [22] = assay: as §3; format: functional, cell-based; how it was run: as §2
HT-29 [23] = assay: Antiproliferative activity against human HT-29 cells assessed as reduction in PCNA expression at IC50 concentration; format: functional, cell-based; details: TDE = time-dependent effect
[24] = Cytotoxicity against human HMEpC cells assessed as growth inhibition after 24 hrs by MTT assay; format: cell-based; how it was run: as §5
HT-29 [25] = assay: Antiproliferative activity against human HT-29 cells assessed as reduction in PCNA expression at IC50 concentration after 24 hrs; format: functional
HT-29 [26] = assay: Cell cycle arrest in human HT-29 cells assessed as accumulation at sub G2/M phase at IC50 concentration after 24 hrs by propidium iodide staining-based flow cytometric analysis (reference value: 27.7 +/- 42%); format: functional
[27] = Selectivity ratio of IC50 for human BxPC3 cells to IC50 for human IMR90 cells; format: ADME, cell-based, IMR-90; details: BxPC3 cells versus IMR90 cells, read-out: Ratio IC50
[28] = Selectivity ratio of IC50 for human MCF7 cells to IC50 for human HMEpC cells; format: ADME, cell-based; details: MCF7 cells versus HMEpC cells, read-out: Ratio IC50
[29] = Cytotoxicity against human ACBRI 515 cells assessed as growth inhibition after 24 hrs by MTT assay; format: cell-based; details: ACBRI-515, 24 h; how it was run: as §5
BXPC-3 [30] = assay: Ratio of naproxen IC50 to compound IC50 for human BxPC3 cells after 24 hrs by MTT assay; format: functional
HT-29 [31] = assay: Cell cycle arrest in human HT-29 cells assessed as accumulation at sub G2/M phase at IC50 concentration after 24 hrs by propidium iodide staining-based flow cytometric analysis (reference value: 28.7 +/- 2.1%); format: functional
Serum [32] = assay: Prodrug conversion in carrageenan-induced Wistar rat model assessed as sulfide species in serum at 188 mg/kg through gavage administered 1 hr prior to carrageenan-challenge; format: ADME, organism-based; design: dose 188 mg/kg; details: in vivo, po; how it was run: as §4
HT-29 [33] = assay: Cell cycle arrest in human HT-29 cells assessed as accumulation at G0/G1 phase at IC50 concentration after 24 hrs by propidium iodide staining-based flow cytometric analysis (reference value: 42.2 +/- 4%); format: functional
Rattus norvegicus [34] = assay: Antiinflammatory activity in Wistar rat assessed as inhibition of carrageenan-induced paw volume at 188 mg/kg through gavage administered 1 hr prior to carrageenan-challenge measured after 4 hrs (reference value: 1.1 +/- 0.1 mL); format: functional
HT-29 [35] = assay: Cell cycle arrest in human HT-29 cells assessed as accumulation at S phase at IC50 concentration after 24 hrs by propidium iodide staining-based flow cytometric analysis (reference value: 29.2 +/- 3.3%); format: functional
Rattus norvegicus [36] = assay: Antiinflammatory activity in carrageenan-induced Wistar rat model assessed as inhibition of PGE2 level at 188 mg/kg through gavage administered 1 hr prior to carrageenan-challenge measured after 4 hrs (reference value: 95 +/- 7 pg/mL); format: functional

Molecule CC1=C(CC(=O)O)c2cc(F)ccc2/C1=C\c1ccc([S+](C)[O-])cc1 (configuration not stated) has an IC50 (Jurkat [1]) of 699 µM, an IC50 (HT-29 [2]) of 800 µM and an IC50 (MCF7) of 965 µM. The IC50 [3] was 980 µM, the Stability (Serum [4]) was “Stable” and the Activity (Rattus norvegicus [5]) was 0.22 mL. It also gave an Activity (Rattus norvegicus [6]) of 12 pg/mg.
COc1ccc2cc([C@H](C)C(=O)O)ccc2c1 [NAPROXEN] gave an IC50 (HT-29 [2]) of 2600 µM, an IC50 (MCF7) of 2380 µM and an IC50 [3] of 2450 µM.
In the case of Oc1ccc(-c2cc(=S)ss2)cc1, the IC50 (HT-29 [2]) is reported as 35 µM.
In the case of CC(=O)N[C@H](C(=O)O)C(C)(C)SN=O, the IC50 (HT-29 [2]) is reported as 508 µM.
CC1=C(CC(=O)Oc2ccc(OC(=O)CCCO[N+](=O)[O-])c(C(=O)Oc3ccc(-c4cc(=S)ss4)cc3)c2)c2cc(F)ccc2/C1=C\c1ccc([S+](C)[O-])cc1 (configuration not stated) showed a selectivity ratio [7] of 70, an Activity (HT-29 [8]) of 29.6% and an Activity (HT-29 [9]) of 2.8%. It also gave an Activity (HT-29 [10]) of 39.4%, an Activity (HT-29 [11]) of 10.1% and an IC50 (Jurkat [1]) of 0.27 µM. The “growth inhibition (GI)” value (Jurkat [1]) was “Dose-dependent effect”, the “growth inhibition (GI)” value (HT-29 [2]) was “Dose-dependent effect” and the IC50 (HT-29 [2]) was 0.089 µM. For the same molecule, the Activity (HT-29 [12]) was 10.6%, the “Ratio IC50” value (Jurkat [13]) was 2500 and the selectivity ratio [14] was 70. The IC50 [15] was 21.7 µM, the “growth inhibition (GI)” value (MCF7) was “Dose-dependent effect” and the IC50 (MCF7) was 0.1 µM. It also gave an Activity (Rattus norvegicus [16]) of 29 pg/mg, a selectivity ratio [17] greater than 200 and an Activity (HT-29 [18]) of 23.2%. For the same molecule, the Stability (Serum [19]) was “Stable”, the Activity (Rattus norvegicus [20]) was 0.21 mL and the selectivity ratio [21] was 70. The IC50 [3] was 0.12 µM, the “growth inhibition (GI)” value (BXPC-3 [22]) was “Dose-dependent effect” and the inhibition (HT-29 [23]) was “tde”. For the same molecule, the IC50 [24] was 15.2 µM, the “inhibition (INH)” value (HT-29 [25]) was 50% and the Activity (HT-29 [26]) was 59.8%. For the same molecule, the selectivity ratio [27] was 70, the selectivity ratio [28] was 150 and the IC50 [29] was greater than 25 µM.
C[C@H](C(=O)Oc1ccc(-c2cc(=S)ss2)cc1)c1ccc2cc(OC(=O)CCCO[N+](=O)[O-])ccc2c1 gave a selectivity ratio [7] of 70, an Activity (HT-29 [9]) of 9.2% and an Activity (HT-29 [10]) of 59.2%. The Activity (HT-29 [11]) was 25.3%, the IC50 (Jurkat [1]) was 0.1 µM and the “growth inhibition (GI)” value (Jurkat [1]) was “Dose-dependent effect”. The “growth inhibition (GI)” value (HT-29 [2]) was “Dose-dependent effect”, the IC50 (HT-29 [2]) was 0.08 µM and the selectivity ratio [14] was 70. For the same molecule, the “Ratio IC50” value (BXPC-3 [30]) was 16000, the IC50 [15] was 20 µM and the “growth inhibition (GI)” value (MCF7) was “Dose-dependent effect”. The IC50 (MCF7) was 0.12 µM, the Activity (HT-29 [31]) was 19.5% and the selectivity ratio [17] was 147. For the same molecule, the Activity (HT-29 [18]) was 31.9%, the selectivity ratio [21] was 70 and the Stability (Serum [32]) was “Stable”. For the same molecule, the IC50 [3] was 0.15 µM, the “growth inhibition (GI)” value (BXPC-3 [22]) was “Dose-dependent effect” and the Activity (HT-29 [33]) was 58.2%. The inhibition (HT-29 [23]) was “tde”, the IC50 [24] was 13.8 µM and the Activity (Rattus norvegicus [34]) was 0.15 mL. The Activity (HT-29 [35]) was 22.3%, the “inhibition (INH)” value (HT-29 [25]) was 50% and the selectivity ratio [27] was 70. It also gave a selectivity ratio [28] of 115, an Activity (Rattus norvegicus [36]) of 35 pg/mg and an IC50 [29] of 22 µM.
